High-throughput results as filed in PubChem BioAssay.
In the library only some 27% were active in any assay of this set; here they are far more common.
CYP2C19 activ: human CYP2C19 activators, primary screen, biochemical, luminescence. Cytochrome P450 2C19 (Homo sapiens), P33261. recombinant CYP2C19, luciferin-H EGE luminescence; stronger effect = higher value; 0 = fully inhibited enzyme, 1 = untreated enzyme. activation factor at 5 µM. 96,000 tested, under 10 active;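 active = activation factor of at least 2 at 5 µM in the primary screen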;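 also: 0 = wells with 2.5 mM tranylcypromine and 1 = vehicle-only wells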
CYP2C9 act: human CYP2C9 activators, primary screen, biochemical, luminescence; AID 1024, 2008; recombinant CYP2C9, luciferin-H conversion; stronger effect = higher value; factor 1 = untreated enzyme, 0 = blocked; Cytochrome P450 2C9 (Homo sapiens), P11712; actives 1.4% (n = 96,000); activation factor at 5 µM;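 active = activation factor of 2 or more for CYP2C9 at a 5 µM dose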;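 also: 0 = sulfaphenazole-blocked wells and 1 = vehicle-only wells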
Cav32 inh: Cav3.2 calcium influx blockers – cell-based, Fluo-4 calcium fluorescence, FDSS, MLSMR library, primary screen; Cav3.2-expressing cells; stronger effect = lower value; actives 4% (n = 100,000); B-score at 10 µM; Voltage-dependent T-type calcium channel subunit alpha-1H (Homo sapiens), O95180; AID 449739, 2010;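 active = single-dose well whose peak fluorescence ratio is a statistical outlier from its plate by either plate-standardised score or position-corrected B-score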
CYP2C9 inhib: blockers of cytochrome P450 2C9 activity – biochemical, luminescence, ADME assay, primary screen. P11712. CYP2C9 Supersomes, luciferin-H conversion. inhibition, % at 5 µM. actives 20% (n = 96,000);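 active = blocking of liver enzyme CYP2C9 beyond about 50% at 5 µM, limit read from the data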
Rev-RRE block: HIV-1 Rev-RRE binding inhibitors, primary screen, biochemical, FRET, protein-RNA interaction; P05866; Rev peptide-RRE RNA binding; inhibition, % at 8 µM; actives 0.79% (n = 97,000);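 active = inhibition above the screen-wide mean plus 3 SD, cut at about 35% in these data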;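 also: 0% = median DMSO wells and 100% = median Neomycin B control wells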
Target sequence (P05866 whole entry, looked up): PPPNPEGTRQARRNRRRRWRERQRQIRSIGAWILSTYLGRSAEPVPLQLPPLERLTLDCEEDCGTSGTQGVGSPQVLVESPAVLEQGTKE
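Probe or stimulus: fluorescein-Rev peptide as binding partner; assay system: Cy5-tagged RRE RNA duplex with fluorescein-tagged Rev peptide; timing: 5 min compound–RNA preincubation, then 15 min with peptide, 25 °C; medium: HEPES pH 7.5 buffer with KCl, MgCl2, NaCl and EDTA; signal: fluorescein-to-Cy5 FRET, 480 nm excitation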
CYP2C19 inhib: blockers of cytochrome P450 2C19 activity – biochemical, luminescence, ADME assay, primary screen. AID 778, 2007. actives 21% (n = 96,000). CYP2C19 Supersomes, luciferin-H EGE luminescence, 30 min. P33261. inhibition, % at 5 µM;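 active = CYP2C19 inhibition above a set limit at 5 µM in the primary screen, cut at about 50% in these data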;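 also: plate controls were negative control wells for no effect and 2.5 mM tranylcypromine positive control for full effect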
* marks the source's active call; other numbers are inactive results; x = no result given.

SMILES	CYP2C19 activ	CYP2C9 act	Cav32 inh	CYP2C9 inhib	Rev-RRE block	CYP2C19 inhib
CCN(CC)c1ccc(C2N(C(=O)N3CCOCC3)CCN2S(=O)(=O)c2ccc(C)cc2)cc1 (configuration not stated)	0.7	0.6	-4.1*	44	2	26
COc1ccc(OC)c(S(=O)(=O)N2c3ccccc3CC2C)c1 (configuration not stated)	0.3	0.2	-1.2	79*	5	75*
O=C(O)CCC(=O)NNC(=O)CCC(=O)NCc1ccccc1	0.9	0.9	1.2	11	-1	13
CCCOc1ccccc1Cn1c(=O)oc2ccc(C)cc21	0	0.2	-5.6*	84*	5	96*
CCc1nnc(NC(=O)CSc2nccn2-c2cccc(C)c2C)s1	0.7	0.5	-2.9	53*	4	27
O=C(CCC(=O)c1cccs1)NC(c1ccccc1)c1ccccc1	0.3	0.5	-1.2	55*	2	74*
CN(C(=O)COc1cc(=O)n(C)c2ccccc12)c1cccc(Cl)c1	0.8	0.8	-0.43	19	10	17
COc1ccc(Cl)cc1NC(=O)N1CCN(CCc2ccccc2)CC1	0.3	2.3*	0.0053	-130	15	73*
Cc1ccc(O)c(-c2cc(C(F)(F)C(F)F)[nH]n2)c1	0.2	0.2	-2.6	83*	16	84*
COc1ccc(CCNC(=O)C2CC(c3cccc([N+](=O)[O-])c3)=NO2)cc1 (configuration not stated)	0.8	0.8	0.29	24	-1	17
C/C(=N\OC(=O)c1ccc(Cl)cc1)c1nccs1	0.6	0.9	-0.2	7	3	36
CCOC(=O)c1sc(NC(=S)NC(=O)CC(C)C)cc1C	1.1	1.1	-0.012	-8	10	-8
CN(Cc1ccccc1)Cc1nc2c(c(=O)n(C)c(=O)n2C)n1Cc1ccc(F)cc1	0.7	0.3	-4.3*	72*	8	26
c1ccc(-c2cc3n(c2)CCc2ccccc2-3)cc1	x	x	-0.67	x	-1	x
CC(C)Oc1cccc(-c2nnc(SCC(=O)Nc3ccc4c(c3)OCCO4)n2N)c1	0.5	0.3	-0.5	71*	7	50*
O=C(NC1(C(F)(F)F)C(=O)Nc2c1c(=O)[nH]c(=O)n2Cc1ccco1)C1CCCCC1 (configuration not stated)	1.1	1.1	-1.3	-7	9	-12
CCOC(=O)C1=C(CSc2nc3c(cc2C#N)CN(C)CC3)OC(N)=C(C#N)C1c1ccc(Cl)cc1 (configuration not stated)	0.7	0.6	-0.097	44	58*	32
CC1CCCC(C)N1C(=O)CSc1nc(N)c(-c2ccccc2)c(=O)[nH]1 (configuration not stated)	1.2	1.1	-0.55	-8	0	-19
Cc1cccc(N2CCN(S(C)(=O)=O)CC2)c1C	0.9	0.8	0.33	16	-1	13
Cc1cc(C(=O)COC(=O)CCC(=O)c2ccc3c(c2)OCCO3)c(C)n1Cc1ccco1	0.3	0.3	-4.3	68*	-1	67*
CC1(C)CC(=O)C2=C(C1)OC(N)=C(C#N)C2C#Cc1ccccc1 (configuration not stated)	0.8	0.3	-0.41	69*	18	15
CCC(=O)Nc1ccc(S(=O)(=O)N2CCCCC2)cc1OC	0.3	2.4*	0.66	-142	10	67*
Cc1ccc(CNC(=O)CCNC(=O)Cn2ccc3ccccc3c2=O)o1	1	0.9	0.25	5	4	-1
C=CCNC(=O)c1sc(=S)n(-c2ccc(C(=O)OCC)cc2)c1N	0.8	0.4	0.45	56*	x	16
CC(Oc1ccccc1)C(=O)NC1CC(C)(C)NC(C)(C)C1 (configuration not stated)	1.1	1.1	-0.18	-6	5	-11
